# Most compounds without a hit are left out; they make up all but 2.7% or so of the library.
# ABCB1 inh = human ABCB1 inhibition, ABCG2 as counter-screen; P08183; CCRF-Adr cells, JC-1 efflux, flow cytometry; inhibition, % at 6.6 µM; 190,000 compounds, 0.067% hits; in the data active = inhibition above about 40%;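 also: 0% = vehicle and 100% = reference inhibitor; higher value means more JC-1 retained so stronger ABCB1 efflux block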
# ABCG2 inh = blocks JC-1 efflux by human ABCG2 transporter. Q9UNQ0. IgMXP3 cells, flow cytometry. inhibition, % at 6.6 µM. 190,000 compounds, 0.1% hits. AID 1325;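 active = inhibition above 80%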;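 also: 0% = DMSO and 100% = nicardipine control wells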
#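 material = IgMXP3 (ABCG2) plus far-red-tagged CCRF-Adr (ABCB1) cells | amount = 3 million cells/mL, equal mix of both lines | also added = JC-1 transporter substrate | dosing = one concentration, 6.6 µM final | schedule = 10 min at 25 °C | measured by = flow cytometric JC-1 green MFI at 530 nm | read-out basis = percent efflux inhibition, scaled nicardipine 100% to DMSO 0%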
# FLuc stim CS = affects firefly luciferase, flagging false hits in luciferase stimulation screens. P08659. ATPlite luciferase biochemical, luminescence, 10 min; 0 = ATP-free wells, 1 = DMSO control. activation factor at 10 µM. 200,000 tested, under 10 active;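 active = luciferase activation factor, scaled between plate controls, of at least 2 with compound at 10 µM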
# Target sequence (P08659 whole entry, looked up): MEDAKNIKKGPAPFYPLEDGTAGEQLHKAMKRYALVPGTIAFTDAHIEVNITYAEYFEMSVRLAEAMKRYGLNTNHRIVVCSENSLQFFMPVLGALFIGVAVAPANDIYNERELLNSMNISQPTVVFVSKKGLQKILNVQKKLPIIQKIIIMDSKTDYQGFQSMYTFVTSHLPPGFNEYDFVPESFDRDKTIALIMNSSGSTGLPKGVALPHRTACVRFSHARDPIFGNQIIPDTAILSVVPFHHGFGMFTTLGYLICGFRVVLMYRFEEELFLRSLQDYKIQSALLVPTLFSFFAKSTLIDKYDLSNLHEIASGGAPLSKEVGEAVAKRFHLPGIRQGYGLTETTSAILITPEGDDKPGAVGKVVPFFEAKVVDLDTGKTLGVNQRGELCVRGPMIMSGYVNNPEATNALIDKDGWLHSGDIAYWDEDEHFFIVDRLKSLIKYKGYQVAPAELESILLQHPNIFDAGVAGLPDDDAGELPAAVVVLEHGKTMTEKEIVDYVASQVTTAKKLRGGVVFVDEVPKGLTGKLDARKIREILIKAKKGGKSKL
#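 Material: Luciferase/luciferin reagent mix | Doses: Test compounds dosed from 2 mM stocks in 100% DMSO | Timing: 10 min incubation after luciferase reagent addition, room temperature | Measured by: Luminescence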
# FLuc inh counter = Photinus pyralis luciferase inhibition counter-screen; inhibition, % at 10 µM; ATPLite firefly luciferase biochemical luminescence, 10 min; 200,000 compounds, 1.5% hits;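 active = inhibition above about 50% when tested at 10 µM, limit read from the data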
# Redox H2O2 prof = compounds producing H2O2 with reducing agent – biochemical, NIH compound library profiling, artefact control for MLSCN library redox annotation, primary screen | DTT-dependent redox cycling H2O2, phenol red/HRP absorbance; 100% = 100 µM peroxide control, 0% = buffer | activation, % at 10 µM | 200,000 compounds, 0.03% hits | AID 878;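 active = activation of at least 50% relative to the plate's high and low controls in the primary single-dose screen; inactive = activation below 50%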;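 also: compound incubated with DTT at 0.8 mM final as the reducing agent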
# Measles CPE = protection of cells from measles virus | AID 841 | protection (pct of control), % at 4 µM | Measles virus-infected cells, CPE protection, absorbance | 140,000 compounds, 1.5% hits; in the data active = protection mostly above about 24%, no sharp cut-off; inactive = mostly below about 26%
# ABCB1 single pt = inhibits human ABCB1 efflux, confirmed at single point; CCRF-Adr cells, JC-1 efflux, flow cytometry; 270 compounds, 7% hits; AID 1451; inhibition, % at 6.6 µM; shares compounds with ABCG2 inh;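 active = inhibition of pump activity above 50%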;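 also: 0% = DMSO and 100% = nicardipine full pump inhibition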
# ABCG2 single pt = inhibits human ABCG2 efflux, confirmed at single point | shares compounds with ABCG2 inh | IgMXP3 cells, JC-1 efflux, flow cytometry | inhibition, % at 6.6 µM | 270 compounds, 6% hits;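 active = inhibition above 50%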;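 also: 0% = DMSO wells and 100% = nicardipine pump inhibitor wells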
# IgMXP3 autofluor = counter-screen for ABCG2 inhibitors: compound fluorescence in IgMXP3 cells | shares compounds with ABCG2 inh | compound autofluorescence 488/530 nm, flow; hits give high values | fluorescence at 6.6 µM | 270 compounds, 30% hits;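 active = fluorescence in ABCG2-expressing cells above the plate's control-well mean plus 3 SD, cut at about 15 in these data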;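 also: median cell fluorescence with compound minus that of DMSO-treated control cells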
# CCRF autofluor = counter-screen for ABCB1 inhibitors: compound fluorescence in CCRF-Adr cells; shares compounds with ABCG2 inh; compound autofluorescence 488/530 nm, flow cytometry; hits give high values; fluorescence at 6.6 µM; 270 compounds, 30% hits;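 active = fluorescence beyond the plate control mean plus 3 SD, with a fluorescence-to-maximum score over 2, cut at about 25 in these data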
# An asterisk follows results filed as active; . = no result shown; + = active, no number.
SMILES,ABCB1 inh,ABCG2 inh,FLuc stim CS,FLuc inh counter,Redox H2O2 prof,Measles CPE,ABCB1 single pt,ABCG2 single pt,IgMXP3 autofluor,CCRF autofluor
O=[N+]([O-])c1cc(Cl)ccc1NCCNS(=O)(=O)c1ccccc1,2.6,118.6*,1,4.9,0.0,21.2,7.4,17.9,2.31,31.9*
CCC(C)NS(=O)(=O)c1ccc(OC)c(Cl)c1Cl (configuration not stated),-0.4,2.9,1,-3.5,0.1,3.2,.,.,.,.
CSc1ccc(CNC(C)(C)CO)cc1,0.0,-0.4,1.1,-5.8,-0.2,.,.,.,.,.
CC(C)(C)CC(=O)NCc1ccc(F)cc1,0.8,1.3,1.1,-5.2,0.2,22.5,.,.,.,.
O=C(COC(=O)c1ccccc1OCC(=O)Nc1ccc(Br)cc1)Nc1ccccc1,2.6,83.6*,1,-3.2,.,4.9,1.3,26.5,-0.79,-0.74
CCN1/C(=C/c2ccc3cccc(C)c3[n+]2CC)Sc2ccccc21,33.8,+,1,-4.0,-0.6,5.6,25.9,69.2*,304*,305*
S=C(NCc1ccco1)N1CCN(Cc2ccco2)CC1,1.4,2.8,1,-4.8,-5.5,3.7,.,.,.,.
Cc1oc2c(C)c3oc(=O)c4c(c3cc2c1C)CCCC4,2.1,75.2,1.1,-9.4,0.2,8.3,8.3,18.0,11.6,15.4
CC(C)n1c(O)c(N=NC(=O)Cn2ccc(C(F)(F)F)n2)c2ccccc21,1.4,88.8*,1,-2.0,0.3,11.1,16.5,16.9,2.86,28*
CC(C)CCOc1cccc(OCC(=O)O)c1,30.4,107.5*,1,0.8,-0.1,.,1.1,3.0,8.31,-0.84
N=c1oc2c3c4c(cc2cc1C(=O)Nc1ccccc1)CCCN4CCC3,131.2*,+,1,4.1,2.7,5.8,-13.7,-78.2,625*,666*
O=C(c1ccco1)N1CCN(c2nc(C(F)(F)F)nc3c2nnn3Cc2ccccc2)CC1,15.4,64.4,1,-3.8,0.2,5.0,23.1,26.6,72.9*,37*
Cc1cc([N+](=O)[O-])ccc1NC(=O)Nc1ccccc1F,1.8,105.5*,1,-3.4,-0.2,.,1.4,40.4,-0.99,3.96
c1ccc(-c2cc(-c3nnco3)c3ccccc3n2)nc1,1.8,19.2,1,-3.0,-1.8,.,.,.,.,.
COc1ccc(Cc2nc3c4c(ncn3n2)Oc2ccc3ccccc3c2C4c2ccc(OC)c(OC)c2)cc1 (configuration not stated),9.6,7.1,1,2.3,0.7,0.4,29.6,18.4,-2.29,-4.14
COc1ccc(C(C)=O)cc1CSCCC#N,0.5,1.0,1.1,-7.6,0.0,15.2,.,.,.,.
CCn1c(=O)[nH]c2ccccc2c1=O,0.4,1.7,1,-4.7,1.4,15.1,.,.,.,.
COc1ccc(NC(=O)N2CCCc3ccccc32)cc1,0.5,7.6,0.9,5.5,1.6,4.0,.,.,.,.
CC1CN(C(=O)c2c(Br)cnn2C)CC(C)O1 (configuration not stated),0.9,15.1,1.1,-6.2,0.5,17.0,.,.,.,.

# High-throughput results deposited in PubChem BioAssay by several laboratories.
